For experiment [1], the system named is Glutamate NMDA receptor (Rattus norvegicus). As to the kind of experiment: Antagonist activity at NMDA receptor in Sprague-Dawley rat striatal synaptoneurosomes assessed as inhibition of NMDA/glycine-induced calcium flux at 100 uM by spectrofluorimetric analysis relative to control. On the technique in general: Calcium flux is commonly read through the fluorescence of an indicator in the cells.

Experiment [2] is described as follows: Antagonist activity at voltage gated calcium channel in Sprague-Dawley rat striatal synaptoneurosomes assessed as inhibition of KCl-induced calcium flux at 100 uM by spectrofluorimetric analysis relative to control. Format: functional. The gist of the method: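 Rat synaptoneurosomes loaded with Fura-2 AM (5 μM final, 10 min, 37 °C) in Krebs-HEPES pH 7.4. Compounds at 100 μM (0.1% DMSO) are preincubated 5 min at 37 °C. Depolarization is done at 10 s with KCl (140 mM) solution. Baseline is subtracted from peak fluorescence, the KCl-induced rise is taken as 100%, and inhibition is expressed relative to it.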

Experiment [3] addresses T1, Glutamate NMDA receptor (Rattus norvegicus) (UniProt P35439+Q00959+Q00960+Q00961+Q62645+Q8VHN2+Q9R1M7). Kind of experiment: Antagonist activity at NMDA receptor in Sprague-Dawley rat striatal synaptoneurosomes assessed as inhibition of NMDA/glycine-induced calcium flux at 100 uM by spectrofluorimetric analysis relative to control. Format: functional. The gist of the method: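 Male Sprague-Dawley rat brain synaptoneurosomes are loaded with Mag-Fura-2/Fura-2 AM (5 μM final) for 10 min at 37 °C and resuspended in Krebs-HEPES pH 7.4. Compounds at 100 μM (0.1% DMSO final) are preincubated 5 min at 37 °C. NMDA (100 μM) plus glycine (100 μM) is added at 10 s and ratiometric fluorescence is read. Results are % of the DMSO control, 3 preparations × 3 determinations.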

Experiment [4] has as its target T1, Glutamate NMDA receptor (Rattus norvegicus). Kind of experiment: Binding affinity to NMDA receptor in Sprague-Dawley rat striatal synaptoneurosomes at 100 uM after 30 mins by competition binding assay in presence of MK-801. The class given is protein-complex assay. The gist of the method:
(§1)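 Unloaded rat synaptoneurosomes (0.6 mg/ml) are resuspended in Krebs-HEPES at 37 °C and given the fluorescent ligand (100 μM) alone or with a competitor at 100 μM (DMSO <0.1%). NMDA (100 μM) plus glycine (100 μM) is added, followed by 30 min at 37 °C. The pellet is washed and resuspended, and fluorescence is read at 324/455 nm. Results are % of ligand-alone intensity; n = 9.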

For experiment [5] the target is unchanged. Kind of experiment: Binding affinity to NMDA receptor in Sprague-Dawley rat striatal synaptoneurosomes at 100 uM after 30 mins by competition binding assay in presence of NGP1-01. The class given is protein-complex assay. The gist of the method: as §1
Experiment [6] shares this target. Kind of experiment: Binding affinity to NMDA receptor in Sprague-Dawley rat striatal synaptoneurosomes at 100 uM after 30 mins by competition binding assay in presence of amantadine. The class given is protein-complex assay. The gist of the method:
as §1

The target in experiment [7] is Glutamate NMDA receptor. As to the kind of experiment: Antagonist activity at NMDA receptor in Sprague-Dawley rat striatal synaptoneurosomes assessed as inhibition of NMDA/glycine-induced calcium flux by spectrofluorimetric analysis. The class given is functional. The gist of the method:
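Fura-2 AM-loaded rat synaptoneurosomes in Krebs-HEPES pH 7.4 at 37 °C. Compound is preincubated 5 min at log-spaced concentrations. Calcium influx is triggered with NMDA (100 μM) plus glycine (100 μM) and measured by ratiometric spectrofluorimetry. The concentration-response is fitted to a four-parameter logistic equation; 3 preparations × 3 determinations.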

We go through 17 compounds from ChEMBL document CHEMBL1828517, “Synthesis, evaluation and application of polycyclic fluorescent analogues as N-methyl-D-aspartate receptor and voltage gated calcium channel ligands” (Eur J Med Chem, 2011).

Active and inactive are the calls of the source. The rule behind the calls is not given here.

A word on the inhibition: it is the percentage by which the read-out fell short of the control. Consider `O=C(NCCCNC12CC3CC(CC(C3)C1)C2)c1cc2ccccc2oc1=O`, for which the “inhibition (INH)” value in experiment [1] is 86.77%; in experiment [2] it was 67.99%. Also, the inhibition in experiment [3] was found to be 13.2%.
For `CNc1ccccc1C(=O)NC12CC3CC(CC(C3)C1)C2`, the inhibition entry in experiment [3] was “inactive”.
Turning to `O=[N+]([O-])c1ccc(NCCCNC23CC4CC(CC(C4)C2)C3)c([N+](=O)[O-])c1`, the entries for the “inhibition (INH)” value in experiment [1] and in experiment [2] were 76.59% and 88.5%, respectively. In experiment [3], the inhibition was 23.4%.
As for `O=C(NC12CC3CC(CC(C3)C1)C2)c1cc2ccccc2oc1=O`, in experiment [3], the inhibition was found to be 20.3%.
For the compound `N#CCCNC12CC3CC(CC(C3)C1)C2`, the inhibition in experiment [3] is 19.3%.
For the compound `O=C(NC12CC3CC(CC(C3)C1)C2)c1n[nH]c2ccccc12`, the “inhibition (INH)” value in experiment [1] was determined as 83.7%. For the same compound, the inhibition in experiment [3] was found to be 16%.
In the case of `OC12C3C4CC5C6C4C1C6C1(OCCCN21)C53` (configuration not stated), the results for the “inhibition (INH)” value in experiment [1] and in experiment [2] were 77.29% and 87.24%, respectively. Moreover, the inhibition in experiment [3] is 22.7%.
In the case of `CN(C)c1cccc2c(S(=O)(=O)NC34CC5CC(CC(C5)C3)C4)cccc12`, the inhibition in experiment [3] came out at 21.9%.
As to `CNc1ccccc1C(=O)NCCCNC12CC3CC(CC(C3)C1)C2`, the figures for the “inhibition (INH)” value in experiment [1] and in experiment [2] were 88.02% and 87.91%, respectively. The inhibition in experiment [3] stood at 12%.
With `N#Cc1c2ccccc2cn1C12CC3CC(CC(C3)C1)C2`, the inhibition in experiment [3] turned out to be 16%.
With `O=C(OC12C3C4CC5C6C4C1C6C1(OCCCN12)C53)c1n[nH]c2ccccc12` (configuration not stated), the figures for the “inhibition (INH)” value in experiment [1] and in experiment [2] were 77.89% and 83.62%, respectively. The inhibition in experiment [3] came out at 13.6%.
The like results for `O=C(NCCCNC12CC3CC(CC(C3)C1)C2)c1n[nH]c2ccccc12` were, in that order, 95.19%, 86.91% and “inactive”.
Consider `N#Cc1c2ccccc2cn1CCCNC12CC3CC(CC(C3)C1)C2`, for which the “inhibition (INH)” value amounted to 86.41% in experiment [1] and 45.92% in experiment [2]. In experiment [3], the inhibition came out at 13.6%.
As for `O=[N+]([O-])c1ccc(NC23CC4CC(CC(C4)C2)C3)c([N+](=O)[O-])c1`, the inhibition in experiment [3] was determined as 19.2%.
Turning to `CNc1ccccc1C(=O)OC12C3C4CC5C6C4C1C6C1(OCCCN12)C53` (configuration not stated), the figures for the “inhibition (INH)” value in experiment [1] and in experiment [2] were 86.41% and 84.79%, respectively. In addition, the inhibition in experiment [3] came to 12%.
What is called IC50 is the concentration at which inhibition is half-maximal. Consider `CN(C)c1cccc2c(S(=O)(=O)NCCCNC34CC5CC(CC(C5)C3)C4)cccc12`, for which the “inhibition (INH)” value in experiment [1] is 62.97%; in experiment [2] it was 36.74%. The inhibition entry in experiment [4], in experiment [5] and in experiment [6] was “inactive” throughout. The inhibition in experiment [3] was found to be 37%. Moreover, the concentration for half-maximal inhibition (IC50) in experiment [7] came to 270 nM.
`NCCCNC12CC3CC(CC(C3)C1)C2`: the figures for the inhibition (INH) in experiment [1] and in experiment [2] were 91% and 89.3%, respectively. The inhibition in experiment [3] was found to be 9.01%.
